Assay results pooled from the literature.
Target: Serine/threonine-protein kinase Nek11 (NEK11, Homo sapiens, UniProt Q8NG66)
Sequence (Q8NG66 1-645, as in one of the studies): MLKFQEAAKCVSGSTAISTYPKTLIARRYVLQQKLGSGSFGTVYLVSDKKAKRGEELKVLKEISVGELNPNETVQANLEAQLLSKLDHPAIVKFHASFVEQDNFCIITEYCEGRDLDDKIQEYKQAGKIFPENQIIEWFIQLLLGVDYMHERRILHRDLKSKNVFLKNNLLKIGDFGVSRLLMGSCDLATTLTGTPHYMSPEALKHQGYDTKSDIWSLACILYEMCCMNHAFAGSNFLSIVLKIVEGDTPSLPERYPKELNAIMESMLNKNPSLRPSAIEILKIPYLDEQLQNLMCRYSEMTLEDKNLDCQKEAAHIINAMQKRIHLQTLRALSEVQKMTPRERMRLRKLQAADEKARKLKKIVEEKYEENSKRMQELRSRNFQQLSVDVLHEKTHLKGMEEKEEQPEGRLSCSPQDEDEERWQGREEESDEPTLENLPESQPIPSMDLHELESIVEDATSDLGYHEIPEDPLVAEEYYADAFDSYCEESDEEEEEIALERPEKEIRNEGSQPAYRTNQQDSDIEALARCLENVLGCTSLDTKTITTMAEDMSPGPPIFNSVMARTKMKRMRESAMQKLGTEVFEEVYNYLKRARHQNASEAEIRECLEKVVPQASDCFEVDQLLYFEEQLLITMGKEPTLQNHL

Cc1cnc(NC2CCOCC2)nc1-n1cnc(C(=O)NC(CN)c2cc(F)cc(Cl)c2)c1 (centres unmarked) — remaining activity (enzyme activity, inhibitor, radiometric; 1 µM): 81%
CCN(CC)CCNC(=O)c1c(C)[nH]c(/C=C2\C(=O)Nc3ccc(F)cc32)c1C — inhibition (enzyme activity, inhibitor; 10 µM): 46%
CN([C@@H]1CCc2c(CC(=O)O)c3ccccc3n2C1)S(=O)(=O)c1ccc(F)cc1 — remaining binding (cell-free assay, competition with immobilised ligand; 1 µM): 100%
Cc1cc(NC(=O)c2cccc3cc(-c4cccc5[nH]nc(N)c45)ccc23)ccc1F — activity vs control (enzyme activity, inhibitor; 0.1 µM): 91%
C#Cc1cccc(Nc2ncnc3cc(OCCOC)c(OCCOC)cc23)c1 — remaining signal (cell-free assay; 0.5 µM): 114%
CC(C)(C)c1nc2c(s1)c1nc(N)ncc1c1ccc(NS(=O)(=O)c3c(F)cccc3F)c(F)c12 — remaining activity (enzyme activity, inhibitor, radiometric; 1 µM): 60%
CNC(=O)c1cc(Oc2ccc(NC(=O)Nc3ccc(Cl)c(C(F)(F)F)c3)cc2)ccn1 — inhibition (enzyme activity, inhibitor; 10 µM): 28%
CC(C)(O)[C@H]1CC[C@H](Nc2ccc3ncc(-c4cccc(C(F)(F)F)c4)n3n2)CC1 — remaining activity (enzyme activity, inhibitor; 1 µM): 120%
Cc1c(NC(=O)c2cc(C(N)=O)nc3cc(F)ccc23)c(C(F)(F)F)nn1Cc1ccc(C#N)cc1 — remaining binding (cell-free assay, competition with immobilised ligand; 1 µM): 100%
COc1cc2ncnc(Nc3ccc(F)c(Cl)c3)c2cc1OCCCN1CCOCC1 — remaining signal (cell-free assay; 0.5 µM): 109%
C[C@H](c1cccc(C#N)c1)n1cc(Cl)cc(C(N)=O)c1=N — remaining binding (cell-free assay, competition with immobilised ligand; 1 µM): 100%
O=C1Nc2ccc(Cl)cc2C1=Cc1cc(Cl)c(O)c(Cl)c1 — remaining signal (cell-free assay; 0.5 µM): 104%
Cc1ccc(Nc2nccc(N(C)c3ccc4c(C)n(C)nc4c3)n2)cc1S(N)(=O)=O — inhibition (enzyme activity, inhibitor; 0.3 µM): -9%
O=C1NC(=O)c2cc(Nc3ccc(F)cc3)c(Nc3ccc(F)cc3)cc21 — remaining signal (cell-free assay; 0.5 µM): 103%
CS(=O)(=O)N1CCCC(NC(=O)[C@H](CCC2CCCCC2)NC(=O)c2ccc(CNc3ncnc4c3nnn4-c3ccccc3)cc2)C1 (some centres unmarked) — remaining binding (cell-free assay, competition with immobilised ligand; 0.1 µM): 100%
CCCOc1ccc(OC)c(F)c1C(=O)c1ccc(C(=O)N[C@@H]2CNC[C@H]2NC(=O)c2ccc3[nH]ncc3c2)cc1 — remaining activity (enzyme activity, inhibitor; 10 µM): 45%
C[C@H](c1ccc(F)cc1)N(Cc1cccc(C(=O)O)c1)C(=O)c1cnc2ccccc2c1 — remaining binding (cell-free assay, competition with immobilised ligand; 1 µM): 82%
Cc1sc(C(=O)NC2COC2)cc1-n1cc(NC(=O)Nc2c(F)cccc2Cl)cn1 — remaining activity (enzyme activity, inhibitor; 10 µM): 70%
NS(=O)(=O)c1cc(NC(=O)C2(c3ccccc3Cl)CC2)ccc1Oc1cccc(Cl)c1 — remaining binding (cell-free assay, competition with immobilised ligand; 1 µM): 100%
Nc1ncnc2occ(-c3ccc(NC(=O)Nc4cc(C(F)(F)F)ccc4F)cc3)c12 — remaining signal (cell-free assay, inhibitor; 20 µM): 9.3%
